A selection: hits, their analogues and other compounds. The true share with any hit is near 2.3%.
SR-BI HDL uptake = blocks mouse SR-BI lipid uptake from DiI-HDL | Q61009 | ldlA[mSR-BI] CHO cells, DiI-HDL uptake fluorescence, 3 h | inhibition, % at 12.5 µM | actives 0.96% (n = 320,000) | AID 488896;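 active = mean replicate inhibition of at least 70% and a set share of replicates each scoring 70 or more; inconclusive = meets just one of the two criteria; inactive = fails both criteria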
Target sequence (Q61009 whole entry, looked up): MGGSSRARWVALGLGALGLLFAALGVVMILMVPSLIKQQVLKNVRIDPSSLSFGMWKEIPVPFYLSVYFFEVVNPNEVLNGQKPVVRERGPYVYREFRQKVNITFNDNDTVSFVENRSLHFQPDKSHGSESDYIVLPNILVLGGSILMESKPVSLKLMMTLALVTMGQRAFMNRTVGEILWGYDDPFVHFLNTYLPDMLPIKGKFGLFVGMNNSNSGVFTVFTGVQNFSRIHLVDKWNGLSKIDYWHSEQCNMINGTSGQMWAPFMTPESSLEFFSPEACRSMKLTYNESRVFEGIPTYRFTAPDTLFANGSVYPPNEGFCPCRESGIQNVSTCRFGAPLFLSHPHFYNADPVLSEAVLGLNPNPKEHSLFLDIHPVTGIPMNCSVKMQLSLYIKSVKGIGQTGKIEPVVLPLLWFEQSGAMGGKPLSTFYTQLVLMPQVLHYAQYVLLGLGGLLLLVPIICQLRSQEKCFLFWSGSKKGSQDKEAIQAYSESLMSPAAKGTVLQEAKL
CAL PDZ FP-1 = blocks peptide binding to human CAL PDZ domain. Q9HD26. purified CAL PDZ, TMR-peptide fluorescence polarization, 1 h. inhibition, % at 20 µM. actives 0.02% (n = 330,000);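 active = highest replicate inhibition of at least 40%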
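Material: tagged CAL PDZ domain; buffer or medium: 25 mM sodium phosphate pH 7.4, 150 mM NaCl, TCEP, IgG, Thesit; compound dosing: single point, 20 µM; schedule: 1 h incubation at room temperature before polarization reading; measured by: FP readout, S and P plane fluorescence; read-out basis: percent inhibition from loss of millipolarization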
CAL PDZ FP-2 = inhibitors of human CAL PDZ peptide binding. actives 0.92% (n = 300,000). purified CAL PDZ, TMR-peptide fluorescence polarization, 1 h. inhibition, % at 24.9 µM. Q9HD26;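 active = mean inhibition of at least 30% with at least half of replicates also reaching 30%; inconclusive = no clear call, values can overlap the other calls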
SR-BI uptake up = SR-BI HDL lipid transfer activation. activation, % at 12.5 µM. CHO ldlA[mSR-BI] cells, DiI-HDL uptake fluorescence, 3 h; 100 = double the neutral-control signal. actives 0.096% (n = 320,000);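 active = mean replicate activation of at least 60% and every replicate at or above 60%; inconclusive = mean or all-replicate condition met, but not both; inactive = mean below 60% and not all replicates reaching 60%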
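Assay system: CHO ldlA[mSR-BI] cells, LDL receptor-null, SR-BI overexpressing; medium: Ham's F12 with 0.5% BSA, HEPES 25 mM, pH 7.4; also added: DiI-HDL 10 µg/mL; timing: 3 h uptake period with compound, 37 °C; signal: DiI fluorescence, bottom read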
ATG4B inhibitor = ATG4B (human) cysteine protease inhibition. Q9Y4P1. ATG4B cleavage of LC3-PLA2, NBD-HPC fluorescence, 1 h. inhibition, % at 8.33 µM. actives 0.51% (n = 340,000). AID 504462; in the data active = inhibition above about 40%
Of the large screens only hits and unclear results are named; the others gave an inactive call.

O=C(NC(=S)Nc1ccccc1F)c1ccc(Br)o1	none (no result: SR-BI HDL uptake, SR-BI uptake up)
CC(C(=O)Nc1nc(-c2ccc(F)c(F)c2)cs1)N1C(=O)C2CC=CCC2C1=O (configuration not stated)	none (no result: CAL PDZ FP-2)
COc1cc(OC)c(NC(=O)c2ccco2)cc1Cl	none (no result: CAL PDZ FP-1)
CN(CCC#N)CC(=O)Nc1ccc(NC(=O)CN(C)CCC#N)cc1	CAL PDZ FP-2 39
CN1C(=O)C(=O)/C(=C(/O)c2ccc(Br)cc2)C1c1ccc(F)cc1 (configuration not stated)	none
O=C(Nc1ccc(N2CCCCCC2)cc1)c1cccc(S(=O)(=O)N2CCOCC2)c1	SR-BI HDL uptake 71, CAL PDZ FP-2 36
N#Cc1c(NC(=O)c2ccccc2Cl)n(Cc2ccccc2)c2nc3ccccc3nc12	ATG4B inhibitor 52
COc1cccc(N=Nc2c(N)[nH]n3c(=O)cc(-c4ccccc4)nc23)c1	CAL PDZ FP-2 63.4
CCOC(=O)C1CCN(C(=O)COc2ccc3c(c2)OCO3)CC1	none (no result: SR-BI HDL uptake, CAL PDZ FP-2, SR-BI uptake up)
Cc1ccnc(NC(=O)c2cccc(NC(=O)c3ccc(Cl)cc3)c2)c1	SR-BI HDL uptake 89
NC(=O)c1ccc(-c2nnn(CC(=O)Nc3cccc(S(=O)(=O)N4CCCC4)c3)n2)cc1	none
COc1cccc(CNc2nc3ccccc3n2C)c1O	CAL PDZ FP-2 43.8
COc1ccc(-c2cc(C(=O)Nc3cccc(Cl)c3)no2)cc1	none
CN(C)S(=O)(=O)c1ccc(C(=O)N2CCN(S(=O)(=O)c3ccc4c(c3)OCCO4)CC2)cc1	none
CC(=O)c1ccccc1NC(=O)COC(=O)CCCN1C(=O)c2cccc3cccc(c23)C1=O	none
Cc1noc(C)c1NC(=O)Nc1cccc2c1O[C@H](CN(C)C(=O)Nc1ccc(C(F)(F)F)cc1)[C@@H](C)CN([C@H](C)CO)C2=O	SR-BI HDL uptake 79
CSc1cccc(CN(C)C(=O)C2CCC(=O)N(CCCN3CCCC3=O)C2)c1 (configuration not stated)	none
COc1ccc(C)c2sc(=NC(=O)c3ccccc3)n(C)c12	SR-BI HDL uptake 74
N=C1/C(=C/c2cccn2CCOc2ccccc2)C(=O)N=C2SC=C(c3ccccc3)N12	SR-BI HDL uptake 75
CCOc1ccc(CCNC(=O)c2ccc(Cl)c(S(=O)(=O)N3CCOCC3)c2)cc1OCC	SR-BI HDL uptake 73
Cc1ccc(C(=O)N2CCN(S(=O)(=O)c3cc(Br)ccc3Br)CC2)o1	none
CCOC(=O)c1ccc(NC(=O)c2cccc(S(=O)(=O)N3CCOCC3)c2)cc1	SR-BI HDL uptake 83 (no result: CAL PDZ FP-1)
O=C(NNC(=O)c1cc(Cl)ccc1O)c1cccc(S(=O)(=O)N2CCOCC2)c1	SR-BI HDL uptake 107
COc1ccc(OC)c(NC(=O)c2ccc(OC3CSC3)cc2)c1	CAL PDZ FP-2 55.2
C[C@H](CO)N1C[C@H](C)[C@@H](CN(C)C(=O)Nc2ccc(C(F)(F)F)cc2)Oc2c(NC(=O)Cc3ccccc3)cccc2C1=O	none
CC(=O)NC(CC(=O)OCc1ccc([N+](=O)[O-])cc1)c1ccccc1 (configuration not stated)	none
NC(=S)n1[nH]c(-c2ccc([N+](=O)[O-])cc2)c(N=Nc2ccccc2[N+](=O)[O-])c1=O	SR-BI HDL uptake 89 (no result: CAL PDZ FP-2)
CCC1Oc2ccc(C)cc2N(CC(=O)NC2CCCCC2)C1=O (configuration not stated)	SR-BI HDL uptake 88.6
CC(=O)NCCSc1ccc(S(=O)(=O)N2CCCC2)cn1	none
CN(Cc1ccc2c(c1)OCCO2)C(=O)CSc1ncnc2sccc12	none (no result: CAL PDZ FP-2)
COc1ccc(C)cc1NC(=O)Cn1c(=O)oc2ccccc21	CAL PDZ FP-2 56
Cc1ccc(NC(=O)c2ccc(=O)[nH]c2)cc1S(=O)(=O)N1CCCCCC1	SR-BI HDL uptake 80
COCCN(C(=O)COC(=O)c1cccc2ccccc12)c1c(N)n(Cc2ccccc2)c(=O)[nH]c1=O	none
OCCCNc1cc(-c2ccnc(Nc3cccc(Cl)c3)n2)ccn1	SR-BI HDL uptake 82
CC1CN(C(=O)COC(=O)c2cccc(S(=O)(=O)N3CCc4ccccc43)c2)CC(C)O1 (configuration not stated)	CAL PDZ FP-2 59.4
O=C1CN2NC(=S)N(c3ccccc3)C2=CN1c1ccc(Cl)cc1	CAL PDZ FP-2 115
COC(=O)Nc1ccc(S(=O)(=O)N2CCC(C(=O)NCc3ccc4c(c3)OCO4)CC2)cc1	none
CC1CCN(C(=O)Cn2c(=O)n(Cc3ccco3)c(=O)c3sccc32)CC1	none (no result: SR-BI HDL uptake, SR-BI uptake up)
O=C(NC1CC1)c1cc2c(F)cccc2s1	none
Cc1cc(CN2CCN(CC(=O)Nc3cc(Cl)ccc3-n3cncn3)CC2)no1	none
C=C(C)CSc1nnc([C@@H]2CCCN2)o1	CAL PDZ FP-2 42
CCCCC(CC)C(=O)Nc1cc(C(=O)NCCC)ccc1N1CCC2(CC1)CC(c1cccc(Br)c1)=NO2 (configuration not stated)	none
NC(=NC(=O)c1ccccc1)N1CCN(C(c2ccccc2)c2ccccc2)CC1	CAL PDZ FP-2 89.4
COC(c1ccc(Cl)cc1)(c1ccc(Cl)cc1)C(Oc1nc(C)cc(C)n1)C(=O)O (configuration not stated)	none (no result: CAL PDZ FP-2)
CC(C(=O)O)N1C(=O)/C(=C/C=C/c2ccco2)SC1=S (configuration not stated)	ATG4B inhibitor 71.6
COc1ccc(OC)c(-c2cc(C(=O)Nc3c(C)nn(Cc4ccc(Cl)cc4)c3C)no2)c1	SR-BI HDL uptake 78
COc1cc(/C=N/Nc2ccc(Cl)c(C(=O)O)c2)ccc1OC(=O)c1ccc(F)cc1	none
COc1cc(N)c(Cl)cc1NC(=O)c1ccccc1	none
O=C(CN1CCN(C(=O)C2COc3ccccc3O2)CC1)Nc1ccc(F)cc1 (configuration not stated)	none (no result: SR-BI HDL uptake, CAL PDZ FP-1, CAL PDZ FP-2, SR-BI uptake up)
O=C(Nc1ccc(N2CCOCC2)cc1)c1cc2c(s1)CCCCC2	SR-BI HDL uptake 88 (no result: CAL PDZ FP-2)
COc1cc(NC(=S)NC(=O)c2ccccc2F)ccc1NC(=O)c1cccs1	SR-BI HDL uptake 83
CN(c1ccccc1)S(=O)(=O)c1cccc(C(=O)Nc2ccc(N3CCOCC3)cc2)c1	SR-BI HDL uptake 86
COc1ccc(NC(=O)Nc2nnc(Cc3ccc(F)cc3)s2)cc1	none
CC(=O)c1ccc(NC(=O)c2ccc(C)c(S(=O)(=O)N3CCOCC3)c2)cc1	SR-BI HDL uptake 85
CCOC(=O)c1ccc(NC(=O)c2ccc(C)c(S(=O)(=O)N3CCOCC3)c2)cc1	SR-BI HDL uptake 87 (no result: CAL PDZ FP-1)
COc1ccc(-c2c(C)nn3c(N4CCN(Cc5ccccc5)CC4)cc(C)nc23)cc1OC	SR-BI HDL uptake 76.9 (no result: CAL PDZ FP-2)
O=C(CN1C(=O)NC(Cc2ccccc2)C1=O)Nc1ccccc1OC(F)F (configuration not stated)	none
COc1ccc(-c2csc(NC(C)=O)n2)cc1OC	none
C[C@H](NC(=O)N1CCn2c1nc1ccccc12)C(=O)NCCc1ccccc1	none
CCCCOc1ccc(C(=O)N2CCN(c3ncccn3)CC2)cc1	none (no result: CAL PDZ FP-1)
CC(=O)Nc1ccc(N=Cc2c(O)c(C(=O)Nc3ccccc3)cc3ccccc23)cc1	none (no result: SR-BI HDL uptake, CAL PDZ FP-1, CAL PDZ FP-2, SR-BI uptake up)
Cc1cc(Br)cc(/C=N/NC(=O)c2ccc3c(c2)OCO3)c1O	SR-BI HDL uptake 146
Cc1cc(Cl)ccc1N(CC(=O)NCCSCc1ccco1)S(C)(=O)=O	CAL PDZ FP-2 99
COC(=O)c1cc(OC)c(OC)cc1NC(=O)c1cccc(OC)c1OC	SR-BI HDL uptake 72

Screening data deposited in PubChem by several laboratories.
